Measurements published in ChEMBL document CHEMBL1128175, “Pyrrolo[2,1-c][1,4]benzothiazines: synthesis, structure-activity relationships, molecular modeling studies, and cardiovascular activity” (J Med Chem, 1995).

Experiments:
[1] = target: T1, Voltage-gated L-type calcium channel (Rattus norvegicus, UniProt P22002+Q02485+P27732); assay: Calcium antagonistic activity by measuring [3H]nitrendipine displacement at calcium channel in rat cortex homogenate; assay type: functional, tissue-based
Summary of the method: (§1)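 Cerebral cortex from male Sprague-Dawley rats, homogenized in 50 mM Na-Hepes pH 7.4 and washed five times by centrifugation at 48000g. Bound ligand collected by rapid filtration and counted. IC50 by log-probit analysis, converted to Ki by the Prusoff method. At least three experiments in triplicate.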

[2] = target: T1, Voltage-gated L-type calcium channel; assay: Inhibition of [3H]nitrendipine binding at L-type [Ca2+] channel in rat cortex homogenate by 50%.; summary of the method: as §1
[3] = species: Cavia porcellus; assay: Tested for the calcium antagonistic activity on K+-depolarized guinea pig aortic strips at 5*10e-5 M.; assay type: functional, Aorta
Summary of the method: (§2)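 Guinea pig aortic strips held at 1 g resting force and equilibrated 1 h in PSS. Contracted with 80 mM KCl (K+ replacing Na+). At plateau (about 30 min), compounds in DMSO were added cumulatively at 0.1-500 µM. Relaxation of isometric force measured.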

[4] = species: Cavia porcellus; assay: Inotropic negative potency on stimulated guinea pig left atrium; assay type: functional; details: Cardiac atrium, read-out: ED50 (the source's name)
Summary of the method: (§3)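 Guinea pig left atria driven at 1 Hz with 0.6-0.8 ms pulses at […], in oxygenated Tyrode at 35 °C, pH 7.4. Isometric force recorded. Cumulative compound additions of 0.1-100 µM from DMSO stock (bath DMSO ≤0.3%), each after steady state. Potency from log concentration-response curves by probit analysis, n = 6-8.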

[5] = species: Cavia porcellus; assay: The compound was tested for the negative chronotropic activity on isolated guinea pig spontaneously beating right atrium at 10e-4 M.; assay type: functional, Cardiac atrium
Summary of the method: (§4)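 Spontaneously beating right atria from guinea pigs (300-400 g) in oxygenated Tyrode (95% O2-5% CO2), 35 °C, pH 7.4, recorded isometrically. Compounds from DMSO diluted in PSS (DMSO ≤0.3%), added cumulatively at 0.1-100 µM once steady state was reached.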

[6] = species: Cavia porcellus; assay: Inotropic negative potency on spontaneously beating right atrium of guinea pig; assay type: functional, Cardiac atrium; summary of the method: as §4
[7] = species: Cavia porcellus; assay: The compound was tested for the negative inotropic activity on isolated guinea pig left atrium at 5*10e-5 M; assay type: functional, Cardiac atrium; summary of the method: as §3
[8] = target: T2, Voltage-dependent L-type calcium channel subunit alpha-1C (Rattus norvegicus, UniProt P22002); assay: Calcium antagonistic activity by measuring [3H]nitrendipine displacement from rat heart L-type [Ca2+] channel; assay type: functional
Summary of the method: (§5)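 Rat hearts perfused through the aorta with ice-cold saline, homogenized in 50 mM Na-Hepes pH 7.4, filtered through cheesecloth and washed five times at 48000g. Incubated 90 min at 0 °C in the dark with [3H]nitrendipine. Six displacer concentrations used, separated by filtration. IC50 by log-probit analysis, converted to Ki by Cheng-Prusoff. At least three experiments in triplicate.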

[9] = species: Cavia porcellus; assay: Tested for the calcium antagonistic activity on K+-depolarized guinea pig aortic strips at 10e-4 M.; assay type: functional; details: Aorta; summary of the method: as §2
[10] = species: Cavia porcellus; assay: Tested for the negative chronotropic activity on isolated guinea pig spontaneously beating right atrium at 5*10e-5 M.; assay type: functional, Cardiac atrium; summary of the method: as §4
[11] = species: Cavia porcellus; assay: Tested for the negative inotropic activity on isolated guinea pig left atrium at 10e-4 M; assay type: functional, Cardiac atrium; summary of the method: as §3
[12] = target: T1, Voltage-gated L-type calcium channel; assay: Calcium antagonistic activity by measuring [3H]nitrendipine displacement at L-type [Ca2+] channel in rat cortex homogenate; assay type: functional, tissue-based; summary of the method: as §1
[13] = species: Cavia porcellus; assay: The compound was tested for the negative chronotropic activity on isolated guinea pig spontaneously beating right atrium at 10e-5 M.; assay type: functional, Cardiac atrium; summary of the method: as §4
[14] = target: T2, Voltage-dependent L-type calcium channel subunit alpha-1C; assay: The compound was tested for calcium antagonistic activity by measuring [3H]nitrendipine displacement from rat heart L-type calcium channels; Not active; assay type: functional; summary of the method: as §5
[15] = species: Cavia porcellus; assay: The compound was tested for the calcium antagonistic activity on K+-depolarized guinea pig aortic strips; assay type: functional; details: Aorta; summary of the method: as §2
[16] = species: Cavia porcellus; assay: Tested for the negative inotropic activity on isolated guinea pig left atrium at 10e-5 M; assay type: functional, Cardiac atrium; summary of the method: as §3
[17] = species: Cavia porcellus; assay: Inotropic negative potency on stimulated guinea pig left atrium.; assay type: functional; details: Cardiac atrium, read-out: ED50 (the source's name); summary of the method: as §3
[18] = species: Cavia porcellus; assay: Inotropic negative potency on stimulated guinea pig left atrium.(value in parentheses indicate 95% confidence limit*10e-6).; assay type: functional; details: Cardiac atrium, read-out: ED50 (the source's name); summary of the method: as §3
[19] = species: Cavia porcellus; assay: The compound was tested for the negative inotropic activity on isolated guinea pig left atrium at 5*10e-6 M; assay type: functional, Cardiac atrium; summary of the method: as §3
[20] = species: Cavia porcellus; assay: Inotropic negative potency on spontaneously beating right atrium of guinea pig, activity is expressed as […] values; assay type: functional, Cardiac atrium; summary of the method: as §4
[21] = species: Cavia porcellus; assay: The compound was tested for the calcium antagonistic activity on K+-depolarized guinea pig aortic strips at 10e-4 M.; assay type: functional; details: Aorta; summary of the method: as §2
[22] = species: Cavia porcellus; assay: Inotropic negative potency on spontaneously beating right atrium of guinea pig.(value in parentheses indicate 95% confidence limit*10e-6).; assay type: functional, Cardiac atrium; summary of the method: as §4

T2 sequence (P22002 whole entry, the tested form may be a part): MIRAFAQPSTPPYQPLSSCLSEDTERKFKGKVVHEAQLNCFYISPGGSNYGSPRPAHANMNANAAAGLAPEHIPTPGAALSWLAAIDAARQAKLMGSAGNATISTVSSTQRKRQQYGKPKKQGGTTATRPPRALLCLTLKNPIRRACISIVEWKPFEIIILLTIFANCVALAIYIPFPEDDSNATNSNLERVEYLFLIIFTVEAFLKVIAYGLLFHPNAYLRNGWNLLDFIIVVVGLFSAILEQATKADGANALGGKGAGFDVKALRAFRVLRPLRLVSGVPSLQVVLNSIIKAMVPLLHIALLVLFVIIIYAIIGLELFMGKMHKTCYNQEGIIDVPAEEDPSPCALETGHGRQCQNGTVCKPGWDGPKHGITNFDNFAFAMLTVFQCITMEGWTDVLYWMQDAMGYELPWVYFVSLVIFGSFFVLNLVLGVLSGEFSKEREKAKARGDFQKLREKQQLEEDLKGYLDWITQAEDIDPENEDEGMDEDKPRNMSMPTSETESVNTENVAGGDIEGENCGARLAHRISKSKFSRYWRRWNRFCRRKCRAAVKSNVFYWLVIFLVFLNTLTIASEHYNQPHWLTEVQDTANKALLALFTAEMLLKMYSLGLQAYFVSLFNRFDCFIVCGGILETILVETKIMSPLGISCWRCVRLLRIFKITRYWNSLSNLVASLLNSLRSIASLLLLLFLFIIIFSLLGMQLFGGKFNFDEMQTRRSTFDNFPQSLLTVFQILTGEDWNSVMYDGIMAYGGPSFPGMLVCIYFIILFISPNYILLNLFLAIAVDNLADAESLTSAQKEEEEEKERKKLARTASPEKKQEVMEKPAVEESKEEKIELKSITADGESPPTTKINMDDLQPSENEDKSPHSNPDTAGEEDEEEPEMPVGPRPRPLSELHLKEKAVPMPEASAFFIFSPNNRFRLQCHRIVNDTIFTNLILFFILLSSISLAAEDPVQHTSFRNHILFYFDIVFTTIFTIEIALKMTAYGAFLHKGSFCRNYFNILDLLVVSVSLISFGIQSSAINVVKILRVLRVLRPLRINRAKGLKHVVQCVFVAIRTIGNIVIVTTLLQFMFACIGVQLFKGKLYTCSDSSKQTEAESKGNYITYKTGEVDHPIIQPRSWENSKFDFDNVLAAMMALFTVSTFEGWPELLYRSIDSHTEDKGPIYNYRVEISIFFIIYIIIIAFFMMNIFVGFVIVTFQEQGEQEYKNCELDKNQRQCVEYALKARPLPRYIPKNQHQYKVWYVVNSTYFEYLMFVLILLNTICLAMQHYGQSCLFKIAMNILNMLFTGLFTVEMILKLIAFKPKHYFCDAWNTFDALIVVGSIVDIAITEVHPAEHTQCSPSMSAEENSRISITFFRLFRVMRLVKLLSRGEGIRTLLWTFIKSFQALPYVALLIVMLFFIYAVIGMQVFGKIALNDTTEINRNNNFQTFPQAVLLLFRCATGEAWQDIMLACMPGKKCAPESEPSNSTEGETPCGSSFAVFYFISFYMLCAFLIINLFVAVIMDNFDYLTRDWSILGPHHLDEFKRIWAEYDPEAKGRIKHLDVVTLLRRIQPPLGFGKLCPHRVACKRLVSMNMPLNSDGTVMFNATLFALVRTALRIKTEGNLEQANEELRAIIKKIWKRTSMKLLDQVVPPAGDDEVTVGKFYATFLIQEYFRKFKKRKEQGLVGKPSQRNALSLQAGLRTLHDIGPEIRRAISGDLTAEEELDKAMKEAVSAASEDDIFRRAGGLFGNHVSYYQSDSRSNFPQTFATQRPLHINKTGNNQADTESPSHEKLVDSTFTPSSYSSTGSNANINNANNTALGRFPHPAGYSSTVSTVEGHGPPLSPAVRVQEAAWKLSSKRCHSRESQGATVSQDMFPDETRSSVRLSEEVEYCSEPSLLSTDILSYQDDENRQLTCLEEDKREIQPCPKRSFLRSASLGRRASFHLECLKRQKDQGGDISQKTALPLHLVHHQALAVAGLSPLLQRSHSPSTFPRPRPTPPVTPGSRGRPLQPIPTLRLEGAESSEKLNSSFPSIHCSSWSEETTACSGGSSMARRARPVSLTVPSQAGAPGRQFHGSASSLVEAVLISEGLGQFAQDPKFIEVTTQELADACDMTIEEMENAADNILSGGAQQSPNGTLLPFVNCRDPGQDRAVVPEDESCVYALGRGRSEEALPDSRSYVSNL

Compound: CCC(C)NCc1ccc2n1-c1ccccc1SC2c1ccc(OC)cc1 (stereo unspecified)
- Ki [1]: 0.0044 µM
- IC50 [2]: 0.012 µM

Compound: CCC(C)NCc1ccc2n1-c1ccccc1SC2c1ccc(OC)cc1OC (stereo unspecified)
- Inhibition [3]: 18%
- EC50 [4]: 0.6 µM
- Decrease [5]: 67%
- ED30 [6]: 0.42 µM
- Decrease [7]: 85%
- Ki [1]: 0.0055 µM
- Ki [8]: 0.64 µM
- IC50 [2]: 0.015 µM

Compound: COc1ccc(C2(c3ccc(OC)cc3)Sc3ccccc3-n3c(CN(C)C)ccc32)cc1
- inhibition at 100 µM [9]: 12%
- EC50 [4]: 0.73 µM
- Decrease [10]: 48%
- Decrease [11]: 78%
- Ki [12]: 0.809 µM
- IC50 [2]: 2.16 µM

Compound: COc1ccc(C2Sc3ccccc3-n3cccc32)cc1 (stereo unspecified)
- IC50 [2]: > 5 µM

Compound: COc1ccc(C2(c3ccc(OC)cc3)Sc3ccccc3-n3cccc32)cc1
- IC50 [2]: > 5 µM

Compound: COc1ccc(C2Oc3ccccc3-n3c(CN(C)C)ccc32)cc1 (stereo unspecified)
- inhibition at 100 µM [9]: 24%
- EC50 [4]: 0.92 µM
- Decrease [13]: 22%
- Decrease [11]: 69%
- Ki [12]: 1.75 µM
- Ki [14]: Not Active
- IC50 [2]: 4.67 µM

Compound: COc1ccc([C@H]2Sc3ccccc3N3C(=O)CC[C@H]23)cc1
- inhibition at 100 µM [9]: 32%
- EC50 [4]: 1.2 µM
- Decrease [10]: 39%
- Decrease [11]: 60%
- Ki [12]: 0.002 µM
- Ki [8]: 0.035 µM
- IC50 [2]: 0.0044 µM

Compound: COc1ccc(C2(c3ccc(OC)cc3)Sc3ccc(C(F)(F)F)cc3-n3cccc32)cc1
- IC50 [2]: > 5 µM

Compound: O=C1CC[C@@H]2[C@@H](c3ccccc3)Sc3ccccc3N12
- inhibition at 100 µM [9]: 37%
- EC50 [4]: 0.23 µM
- IC50 [15]: 20 µM
- Decrease [10]: 20%
- Decrease [16]: 66%
- Ki [12]: 0.00029 µM
- IC50 [2]: 0.00078 µM

Compound: COc1ccc(C2Sc3ccccc3-n3c(CNc4ccc(F)cc4)ccc32)cc1 (stereo unspecified)
- IC50 [2]: > 5 µM

Compound: COc1ccc(C2Sc3ccccc3-n3c(CNCCc4ccc(OC)c(OC)c4)ccc32)c(OC)c1 (stereo unspecified)
- Inhibition [3]: 9%
- EC50 [4]: 0.56 µM
- Decrease [10]: 10%
- Decrease [7]: 83%

Compound: CN(C)Cc1ccc2n1-c1cccc(Cl)c1SC2(c1ccccc1)c1ccccc1
- Ki [12]: 0.031 µM
- Ki [8]: 0.026 µM
- IC50 [2]: 0.082 µM

Compound: FC(F)(F)c1ccc2c(c1)-n1cccc1C(c1ccccc1)(c1ccccc1)S2
- Ki [12]: 0.772 µM
- IC50 [2]: 2.06 µM

Compound: CN(C)Cc1ccc2n1-c1ccccc1SC2(c1ccccc1)c1ccccc1
- inhibition at 100 µM [9]: 3.4%
- EC50 [17]: 0.89 µM
- Decrease [10]: 10%
- Decrease [16]: 56%

Compound: COc1ccc(C2Sc3ccccc3-n3c(CN(C)CCc4ccc(OC)c(OC)c4)ccc32)cc1 (stereo unspecified)
- inhibition at 100 µM [9]: 4%
- EC50 [4]: 0.84 µM
- Decrease [10]: 32%
- Decrease [11]: 86%
- Ki [8]: 0.0083 µM

Compound: CN(C)Cc1ccc2n1-c1cc(C(F)(F)F)ccc1SC2(c1ccccc1)c1ccccc1
- Ki [12]: 0.0401 µM
- IC50 [2]: 0.107 µM

Compound: COc1ccc(C2Sc3ccccc3-n3c(CN4CCOCC4)ccc32)cc1 (stereo unspecified)
- IC50 [2]: > 5 µM

Compound: Clc1ccc2c(c1)-n1cccc1C(c1ccccc1)(c1ccccc1)S2
- Ki [12]: 1.63 µM
- IC50 [2]: 4.35 µM

Compound: c1ccc(C2(c3ccccc3)Sc3ccccc3-n3cccc32)cc1
- Ki [12]: 0.178 µM
- IC50 [2]: 0.465 µM

Compound: CC(=O)OC1(c2ccccc2)Sc2ccccc2-n2cccc21 (stereo unspecified)
- inhibition at 100 µM [9]: 36%
- EC50 [18]: 0.38 µM
- Decrease [10]: 33%
- Decrease [7]: 86%
- Ki [12]: 1.83 µM
- IC50 [2]: 4.7 µM

Compound: COc1ccc(C2Sc3ccccc3-n3c(CNCCc4ccc(OC)c(OC)c4)ccc32)cc1 (stereo unspecified)
- Inhibition [3]: 16%
- EC50 [4]: 0.45 µM
- Decrease [10]: 14%
- Decrease [11]: 82%

Compound: COc1ccc(C2Sc3ccccc3-n3c(CN(C)C)ccc32)c(OC)c1 (stereo unspecified)
- Inhibition [3]: 5%
- EC50 [4]: 0.15 µM
- Decrease [5]: 20%
- Decrease [19]: 68%
- Ki [8]: 0.16 µM

Compound: CN(C)Cc1ccc2n1-c1ccccc1SC2c1ccccc1 (stereo unspecified)
- inhibition at 100 µM [9]: 42%
- EC50 [4]: 1.5 µM
- Decrease [10]: 76%
- ED30 [20]: 0.51 µM
- Decrease [11]: 79%

Compound: COc1ccc(C2Sc3ccccc3-n3c(CN(C)C)ccc32)cc1 (stereo unspecified)
- EC50 [4]: 0.81 µM
- Decrease [5]: 30%
- Decrease [16]: 75%
- Ki [8]: 0.053 µM
- inhibition at 100 µM [21]: 10%

Compound: Clc1cccc2c1SC(c1ccccc1)(c1ccccc1)c1cccn1-2
- Ki [12]: 0.12 µM
- IC50 [2]: 0.32 µM

Compound: COc1ccc(C2Sc3ccccc3-n3c(CN(C)CCc4ccc(OC)c(OC)c4)ccc32)c(OC)c1 (stereo unspecified)
- Inhibition [3]: 10%
- EC50 [4]: 0.86 µM
- Decrease [10]: 18%
- Decrease [7]: 62%
- Ki [1]: 0.74 µM
- IC50 [2]: 1.6 µM

Compound: COc1ccc(C2(OC(C)=O)Sc3ccccc3-n3cccc32)cc1 (stereo unspecified)
- inhibition at 100 µM [9]: 11%
- EC50 [18]: 0.24 µM
- Decrease [10]: 70%
- ED30 [22]: 2.3 µM
- Decrease [16]: 71%
- Ki [12]: 0.011 µM
- IC50 [2]: 0.03 µM

Compound: CC(=O)OC1(c2ccccc2)Sc2ccc(C(F)(F)F)cc2-n2cccc21 (stereo unspecified)
- Ki [12]: 0.024 µM
- IC50 [2]: 0.065 µM

Compound: COc1ccc(CCN(C)Cc2ccc3n2-c2ccccc2SC3c2ccccc2)cc1OC (stereo unspecified)
- Ki [1]: 0.074 µM
- IC50 [2]: 0.198 µM

Compound: COc1ccc(C2Sc3ccccc3-n3c(CNc4ccc(F)cc4)ccc32)c(OC)c1 (stereo unspecified)
- IC50 [2]: > 5 µM

Compound: COc1ccc([C@@H]2Sc3ccccc3N(CCN(C)C)C(=O)[C@@H]2OC(C)=O)cc1 [DILTIAZEM]
- inhibition at 100 µM [9]: 88%
- EC50 [4]: 0.79 µM
- Decrease [10]: 94%
- ED30 [6]: 0.07 µM
- Decrease [16]: 78%
